Measured values from ChEMBL document CHEMBL4371095, “Triazole-Based Inhibitors of the Wnt/β-Catenin Signaling Pathway Improve Glucose and Lipid Metabolisms in Diet-Induced Obese Mice” (J Med Chem, 2019).
The source made the active and inactive calls. The calls are words filed in the database; no cut-off is given here.

How the values were obtained:
[1] = Toxicity in normal chow diet fed C57BL/6J mouse assessed as serum BUN level at 40 mg/kg, ip administered every 2 days for 11 weeks (reference value: 19 +/- 1.8 mg/dl); type: organism-based; details: in vivo
[2] = test system: Mus musculus; assay: Decrease in hepatic SREBP1 mRNA level in high fat diet fed C57BL/6J mouse at 40 mg/kg, ip administered every 2 days for 11 weeks by qPCR analysis; type: functional, organism-based
In short: (§1)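 Male mice, 8 weeks old, fed a 45% kcal fat diet for 6 weeks, then dosed i.p. every 2 days in corn oil vehicle for 11 weeks. Liver mRNA of the indicated genes was quantified at sacrifice; mean ± SEM, n = 5 per group.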

[3] = Toxicity in high fat diet fed C57BL/6J mouse assessed as serum triglyceride level at 40 mg/kg, ip administered every 2 days for 11 weeks (reference value: 93.5 +/- 12.1 mg/dl); type: organism-based; details: in vivo
[4] = test system: Mus musculus; assay: Decrease in hepatic ACAT2 mRNA level in high fat diet fed C57BL/6J mouse at 40 mg/kg, ip administered every 2 days for 11 weeks by qPCR analysis; type: functional, organism-based; in short: as §1
[5] = test system: Mus musculus; assay: Antidiabetic activity in high fat diet fed C57BL/6J mouse assessed as improvement in glucose tolerance at 40 mg/kg, ip administered every 2 days for 11 weeks followed by glucose-challenge and measured up to 120 mins by IPGTT; type: functional, organism-based
In short: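 Male mice, 8 weeks old, fed a 45% kcal fat diet for 6 weeks, then dosed i.p. every 2 days in corn oil vehicle alongside the continued diet. IPGTT was done before and at the end of treatment: 6–8 h fast, then glucose 2 g/kg i.p. in saline. Tail-vein blood glucose was read by glucometer over time, and AUC was derived; mean ± SEM, n = 5 per group.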

[6] = test system: Mus musculus; assay: Effect on hepatic ACOT4 mRNA level in normal chow diet fed C57BL/6J mouse at 40 mg/kg, ip administered every 2 days for 11 weeks by qPCR analysis; type: ADME, organism-based; details: in vivo
In short: (§2)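 Male mice, 8 weeks old, kept on normal chow throughout and dosed i.p. every 2 days in corn oil vehicle for 11 weeks. Body weight gain, liver/body weight ratio, and liver mRNA of the indicated genes were measured at sacrifice; mean ± SEM, n = 5 per group where stated.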

[7] = Inhibition of Wnt/beta-catenin signaling (unknown origin) expressed in HEK293 cells harboring siRNA after 24 hrs by luciferase reporter gene assay; type: cell-based; details: Homo sapiens, HEK293, 24 h
[8] = test system: Mus musculus; assay: Effect on hepatic GCK mRNA level in normal chow diet fed C57BL/6J mouse at 40 mg/kg, ip administered every 2 days for 11 weeks by qPCR analysis; type: ADME, organism-based; details: in vivo; in short: as §2
[9] = organism: Mus musculus; assay: Inhibition of Wnt/beta-catenin/Axin signaling in mouse hepatocytes assessed as decrease in ACAA1A mRNA level at 5 uM by qPCR analysis; type: cell-based
In short: (§3)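 Normal mouse hepatocytes were treated with 5 μM compound, and lipogenic and gluconeogenic gene mRNA was measured by qPCR; mean ± S.D. of triplicates.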

[10] = Toxicity in normal chow diet fed C57BL/6J mouse assessed as serum creatinine level at 40 mg/kg, ip administered every 2 days for 11 weeks by Jaffe's reaction analysis (reference value: 0.2 +/- 0.01 mg/dl); type: organism-based; details: in vivo
[11] = test system: Mus musculus; assay: Decrease in body weight gain in high fat diet fed C57BL/6J mouse at 40 mg/kg, ip administered every 2 days for 11 weeks; type: functional, organism-based
In short: (§4)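 Male mice, 8 weeks old, 24–27 g, given a 45% kcal fat diet for 6 weeks, then dosed i.p. every 2 days in corn oil vehicle with the diet continued. Sacrifice was about 24 h after the last dose. Liver was examined by H&E. Liver and serum triglyceride were measured by kit. Serum chemistry was included, and liver/body weight ratio was calculated.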

[12] = Toxicity in high fat diet fed mouse up to 200 mg/kg, ip by LC-MS analysis; type: organism-based; details: in vivo
[13] = organism: Mus musculus; assay: Inhibition of Wnt/beta-catenin/Axin signaling in mouse hepatocytes assessed as decrease in G6PASE mRNA level at 5 uM by qPCR analysis; type: cell-based; in short: as §3
[14] = test system: Mus musculus; assay: Decrease in hepatic triglyceride content in high fat diet fed C57BL/6J mouse at 40 mg/kg, ip administered every 2 days for 11 weeks; type: functional, organism-based; in short: as §4
[15] = test system: HEK293; assay: Inhibition of Wnt/beta-catenin signaling (unknown origin) expressed in GSK3beta knock down HEK293 cells harboring TCF/LEF-responsive luciferase assessed as luminescence at 20 nM measured after 24 hrs by luciferase reporter gene assay relative to control; type: cell-based; set-up: scale not given: the % may be the effect or the level left; details: Homo sapiens
In short: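 HEK293 cells were transfected with siRNA against GSK3β, Axin or CK1α using RNAiMAX for 36 h. Cells were then treated with or without compound at 20 nM for 24 h, and TCF/LEF luciferase reporter activity was read.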

[16] = test system: Mus musculus; assay: Decrease in hepatic ACOT4 mRNA level in high fat diet fed C57BL/6J mouse at 40 mg/kg, ip administered every 2 days for 11 weeks by qPCR analysis; type: functional, organism-based; in short: as §1
[17] = Toxicity in normal chow diet fed C57BL/6J mouse assessed as serum cholesterol level at 40 mg/kg, ip administered every 2 days for 11 weeks (reference value: 183 +/- 16.6 mg/dl); type: organism-based; details: in vivo
[18] = test system: Mus musculus; assay: Decrease in hepatic […] mRNA level in high fat diet fed C57BL/6J mouse at 40 mg/kg, ip administered every 2 days for 11 weeks by qPCR analysis; type: functional, organism-based; in short: as §1
[19] = test system: Mus musculus; assay: Decrease in hepatic GCK mRNA level in high fat diet fed C57BL/6J mouse at 40 mg/kg, ip administered every 2 days for 11 weeks by qPCR analysis; type: functional, organism-based; in short: as §1
[20] = test system: Mus musculus; assay: Decrease in hepatic lipid accumulation in high fat diet fed C57BL/6J mouse at 40 mg/kg, ip administered every 2 days for 11 weeks; type: functional, organism-based; in short: as §4
[21] = organism: Mus musculus; assay: Inhibition of Wnt/beta-catenin/Axin signaling in mouse hepatocytes assessed as decrease in SCD1 mRNA level at 5 uM by qPCR analysis; type: cell-based; in short: as §3
[22] = test system: HEK293; assay: Inhibition of Wnt3a activated Wnt/beta-catenin/Axin signaling (unknown origin) expressed in HEK293 cells assessed as stabilization of Axin1 protein at 1 to 10 uM after 2 hrs by Western blot method; type: cell-based; details: Homo sapiens
In short: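 HEK293 cells stimulated with WNT3a were treated with compound for 2 h. Cells were lysed in 10 mM HEPES, 100 μM EDTA, 10 mM KCl, 0.5% NP40, protein was quantified by BCA, and β-catenin and Axin1 were resolved on 10% SDS-PAGE and immunoblotted.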

[23] = test system: Mus musculus; assay: Decrease in hepatic G6pase mRNA level in high fat diet fed C57BL/6J mouse at 40 mg/kg, ip administered every 2 days for 11 weeks by qPCR analysis; type: functional, organism-based; in short: as §1
[24] = test system: Mus musculus; assay: Effect on hepatic SCD1 mRNA level in normal chow diet fed C57BL/6J mouse at 40 mg/kg, ip administered every 2 days for 11 weeks by qPCR analysis; type: ADME, organism-based; details: in vivo; in short: as §2
[25] = test system: Mus musculus; assay: Effect on hepatic FASN mRNA level in normal chow diet fed C57BL/6J mouse at 40 mg/kg, ip administered every 2 days for 11 weeks by qPCR analysis; type: ADME, organism-based; details: in vivo; in short: as §2
[26] = test system: Mus musculus; assay: Decrease in hepatic PEPCK mRNA level in high fat diet fed C57BL/6J mouse at 40 mg/kg, ip administered every 2 days for 11 weeks by qPCR analysis; type: functional, organism-based; in short: as §1

With Cc1ccccc1-n1nnc(C(=O)Nc2ccc3ccccc3n2)c1C the Activity [1] was 21.8 mg/dL, the Activity [2] was “Active” and the Activity [3] was 85.3 mg/dL. The Activity [4] was “Active”, the Activity [5] was “Active” and the Activity [6] was “Non-Toxic”. For the same compound, the IC50 [7] was 20 nM, the Activity [8] was “Non-Toxic” and the inhibition [9] was “Active”. For the same compound, the Activity [10] was 0.2 mg/dL, the Activity [11] was “Active” and the Activity [12] was “Non-Toxic”. The inhibition [13] was “Active”, the Activity [14] was “Active” and the Activity [15] was 69%. For the same compound, the Activity [16] was “Active”, the Activity [17] was 194 mg/dL and the Activity [18] was “Active”. The Activity [19] was “Active”, the Activity [20] was “Active” and the inhibition [21] was “Active”. For the same compound, the inhibition [22] was “Active”, the Activity [23] was “Active” and the Activity [24] was “Non-Toxic”. For the same compound, the Activity [25] was “Non-Toxic” and the Activity [26] was “Active”.
